Experimental data reported in ChEMBL document CHEMBL1154830, “A beta-carboline alkaloid from the Papua New Guinea marine sponge hyrtios reticulatus” (J Nat Prod, 2010).
In brackets after ≈: the same amount, converted by molar mass. Activity calls are given as the source filed them. The rule behind the calls is not given here.

Columns and labels:
[1] = tested on: DU-145; assay: Cytotoxic activity against human DU145 cells after 96 hrs by luminescent cell viability assay; assay type: functional, cell-based; conditions: DU-145, 96 h
Method in brief: (§1)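 Cells in 96-well plates grown without compound or with continuous exposure to 1.5–50,000 nM test compound for 96 h. Growth read by CellTiter-Glo luminescence. IC50 is the concentration giving 50% growth inhibition relative to untreated cells. Two separate replicate experiments.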

[2] = tested on: OVCAR-5; assay: Cytotoxic activity against human OVCAR5 cells after 96 hrs by luminescent cell viability assay; assay type: functional, cell-based; conditions: OVCAR-5, 96 h
[3] = tested on: HT-29; assay: Cytotoxic activity against human HT-29 cells after 96 hrs by luminescent cell viability assay; assay type: functional, cell-based; conditions: HT-29, 96 h; method in brief: as §1
[4] = tested on: UACC-257; assay: Cytotoxic activity against human UACC257 cells after 96 hrs by luminescent cell viability assay; assay type: functional, cell-based; conditions: UACC-257, 96 h
[5] = tested on: HeLa; assay: Cytotoxicity against human HeLa cells assessed as nuclear blebbing at 230 uM after 24 hrs by hoechst 33342 staining method; assay type: functional, cell-based
Method in brief: (§2)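 HeLa cells plated at 1500 cells/well and held overnight at 37 °C, 5% CO2, then compound pinned in. After 24 h, fixed in 4% formaldehyde for 20 min, permeabilized with 0.5% Triton X-100 in PBS for 10 min and blocked. Actin stained with rhodamine-phalloidin for 20 min and DNA with Hoechst 33342.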

[6] = tested on: HeLa; assay: Cytotoxicity against human HeLa cells assessed as disruption of cytoskeleton at 230 uM after 24 hrs by rhodamine-phalloidin staining method; assay type: functional, cell-based; method in brief: as §2
[7] = tested on: MCF7; assay: Cytotoxic activity against human MCF7 cells after 96 hrs by luminescent cell viability assay; assay type: functional, cell-based; conditions: MCF7, 96 h
[8] = tested on: HeLa; assay: Cytotoxicity against human HeLa cells at 230 uM after 24 hrs; assay type: functional; method in brief: as §2
[9] = tested on: MDA-MB-435; assay: Cytotoxic activity against human MDA-MB-435 cells after 96 hrs by luminescent cell viability assay; assay type: functional, cell-based; conditions: MDA-MB-435, 96 h
[10] = tested on: SF-539; assay: Cytotoxic activity against human SF539 cells after 96 hrs by luminescent cell viability assay; assay type: functional, cell-based; conditions: SF-539, 96 h
[11] = tested on: HCC 2998; assay: Cytotoxic activity against human HCC2998 cells after 96 hrs by luminescent cell viability assay; assay type: functional, cell-based; conditions: HCC 2998, 96 h
[12] = tested on: SR; assay: Cytotoxic activity against human SR cells after 96 hrs by luminescent cell viability assay; assay type: functional, cell-based
[13] = tested on: BT-549; assay: Cytotoxic activity against human BT549 cells after 96 hrs by luminescent cell viability assay; assay type: functional, cell-based; conditions: BT-549, 96 h; method in brief: as §1
[14] = tested on: U-937; assay: Cytotoxic activity against human U937 cells after 96 hrs by luminescent cell viability assay; assay type: functional, cell-based; conditions: U-937, 96 h
[15] = Cytotoxic activity against human H522-T1 cells after 96 hrs by luminescent cell viability assay; assay type: functional, cell-based; conditions: H522-T1, 96 h
[16] = tested on: NCI-H460; assay: Cytotoxic activity against human H460 cells after 96 hrs by luminescent cell viability assay; assay type: functional, cell-based; conditions: NCI-H460, 96 h; method in brief: as §1

## O=C(O)c1cc2c([nH]c3ccc(O)cc32)c(C(=O)c2c[nH]cn2)n1 [HYRTIOCARBOLIN]
[1]
  IC50: 34 µg/mL (≈ 105 µM)
[2]
  IC50: > 50 µg/mL
[3]
  IC50: > 50 µg/mL
[4]
  IC50: > 50 µg/mL
[5]
  Activity: Active
[6]
  Activity: Active
[7]
  IC50: > 50 µg/mL
[8]
  inhibition at 230 µM: 57%
[9]
  IC50: 3 µg/mL (≈ 9.31 µM)
[10]
  IC50: > 50 µg/mL
[11]
  IC50: > 50 µg/mL
[12]
  IC50: > 50 µg/mL
[13]
  IC50: 45 µg/mL (≈ 140 µM)
[14]
  IC50: 1.5 µg/mL (≈ 4.65 µM)
[15]
  IC50: 1.2 µg/mL (≈ 3.72 µM)
[16]
  IC50: 17 µg/mL (≈ 52.7 µM)
